Test results published in publication PMC9298258 (Clinical Pharmacology and Therapeutics, 2021).
One block for each compound: values may come before it.

How the values were obtained:
patients with RA = conditions: cited from earlier work
[1] = Plasma PK of tirabrutinib in two phase I studies; type: in vivo; conditions: human, oral
[2] = test system: murine collagen–induced arthritis model; conditions: cited from earlier work
Population PK model = type: in vivo, human
Method in brief: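 Plasma drug was measured by validated LC-MS/MS with an isotopically labeled internal standard (LLOQ 1.0 ng/mL). Pooled data came from healthy and RA subjects in two phase I studies. The model was two-compartment with first-order absorption, lag time and relative bioavailability, with IIV on CL/F, Vc/F and ka. Fitting used NONMEM FOCE-I. Covariates were screened on CL/F, Vc/F and ka, and bootstrap gave CIs.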

BTK = BTK (Homo sapiens, UniProt Q06187); assay: BTK occupancy test in peripheral blood mononuclear cells; type: in vivo
Sequence of BTK (Q06187 whole entry): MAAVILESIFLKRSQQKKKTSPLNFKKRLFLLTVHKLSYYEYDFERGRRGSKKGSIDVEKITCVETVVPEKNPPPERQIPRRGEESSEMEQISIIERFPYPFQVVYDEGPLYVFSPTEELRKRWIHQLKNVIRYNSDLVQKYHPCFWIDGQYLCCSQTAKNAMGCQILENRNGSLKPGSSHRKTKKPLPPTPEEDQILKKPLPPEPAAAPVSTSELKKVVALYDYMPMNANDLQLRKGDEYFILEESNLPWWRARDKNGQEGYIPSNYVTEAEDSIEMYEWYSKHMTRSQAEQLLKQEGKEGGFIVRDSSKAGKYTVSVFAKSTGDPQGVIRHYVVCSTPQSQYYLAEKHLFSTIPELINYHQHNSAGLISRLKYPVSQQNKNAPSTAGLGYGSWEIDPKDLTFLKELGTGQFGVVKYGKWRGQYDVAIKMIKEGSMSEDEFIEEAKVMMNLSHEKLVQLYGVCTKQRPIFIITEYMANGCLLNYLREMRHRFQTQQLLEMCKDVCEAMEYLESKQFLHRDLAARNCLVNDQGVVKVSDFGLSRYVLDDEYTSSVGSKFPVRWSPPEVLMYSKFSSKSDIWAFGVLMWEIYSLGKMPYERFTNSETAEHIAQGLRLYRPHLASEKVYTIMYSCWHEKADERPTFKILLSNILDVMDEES
Method in brief: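 PBMC BTK occupancy measured by duplexed homogeneous TR-FRET, reading free and total BTK in the same well. LLOQ was 12 ng/mL; baselines below it were excluded. Study #1 used days 8 and 17, with day-8 predose as baseline. Study #2 sampled at baseline, days 1–7 and up to 120 h post-last-dose, or at PK timepoints. Covalent binding model with BTK-synthesis feedback (ksyn); NONMEM FOCE-I; bootstrap.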

[3] = cited from earlier work
subjects with RA = assay: Exploratory efficacy in study #2, part B; type: in vivo, human; conditions: 20 mg q.d.
Method in brief: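 RA subjects in phase I part B were assessed at day 1 predose, week 2 and week 4. End points were plasma hsCRP and tender joint count 68 within the ACR core set. Each end point was regressed linearly against model-predicted time above 90% BTK occupancy over a 24-hour dosing interval.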

[4] = bootstrap (N = 1000) final model median estimate
[5] = final PopPK model estimate (RSE%)

SMILES: C=CC(=O)Nc1cccc(Nc2nc(Nc3ccc(OCCOC)cc3)ncc2F)c1 [spebrutinib]
disease markers in patients with active RA (patients with RA): reduce disease markers

half-life [1]: 6.2 to 7.3 h
Absorption lag time (Population PK model; [4]): 0.465 h
Absorption rate constant, ka (Population PK model; [4]): 0.811 h⁻¹
Apparent oral clearance, CL/F (Population PK model; [4]): 62.5 L/h
Apparent oral volume, Vc/F (Population PK model; [4]): 357 L
IIV of CL/F (Population PK model; [4]): 27.1%
IIV of Vc/F (Population PK model; [4]): 53.7%
IIV of ka (Population PK model; [4]): 89.6%
Influence of age on ka (Population PK model; [4]): –1.74
Absorption lag time (Population PK model; [5]): 0.465 (1) h
Absorption rate constant, ka (Population PK model; [5]): 0.800 (14) h^−1
Apparent oral clearance, CL/F (Population PK model; [5]): 62.6 (4) L/h
Apparent oral volume, Vc/F (Population PK model; [5]): 357 (7) L
IIV of ka (Population PK model; [5]): 93.4 (13) %
Influence of age on ka (Population PK model; final PopPK model estimate (RSE%), covariate exponent): –1.74 (26)
Feedback rate constant on protein synthesis from BTK inhibition, ksyn (BTK; [4]): -0.0290 h⁻¹
Feedback rate constant on protein synthesis from BTK inhibition, ksyn (BTK; final PK/PD model estimate (RSE%)): −0.0301 (59) h^−1
SMILES: CC#CC(=O)N1CC[C@@H](n2c(=O)n(-c3ccc(Oc4ccccc4)cc3)c3c(N)ncnc32)C1 [tirabrutinib, Tirabrutinib]
arthritis severity and bone damage [2]: dose‐dependent inhibition
BTK suppression after multiple dosing (BTK; model and observed fBTK): maintained through a 24‐hour dosing interval
dose proportionality of pharmacokinetics ([3]; 20-to-320 mg dose range): dose‐proportional
tolerability ([3]; patients with B-cell malignancies, 20 to 480 mg q.d.): generally well‐tolerated
absorption following oral administration ([3]; phase I dose escalation study): rapidly absorbed
change in TJC68 (subjects with RA; week 4 visit): small numerical decrease
change in hsCRP levels (subjects with RA; week 4 visit): small numerical decrease
effects on disease-related outcomes (subjects with RA; exploratory efficacy analysis): modest effects

SMILES: C[C@H]1CN(C2COC2)CCN1c1ccc(Nc2cc(-c3ccnc(N4CCn5c(cc6c5CC(C)(C)C6)C4=O)c3CO)cn(C)c2=O)nc1 [fenebrutinib]
efficacy in moderate-to-severe RA (patients with RA): comparable with adalimumab
BTK inhibition achieved by the efficacious doses (patients with RA; subjects with RA): 90%
